pIC50: −log10 of the molar value.

One assay has as its system K562. As to the kind of experiment: Cytotoxicity against human K562 cells after 96 hrs by trypan blue exclusion assay. It counts as functional, cell-based. Conditions: for pIC50: K562, 96 h. The essentials:
(§1)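 Cells were grown in DMEM or RPMI with 10% FBS and plated at 2.5×10⁴ cells/well in 12-well dishes. Compounds were added 24 h later at various concentrations. After 96 h, viable cells were counted by trypan blue exclusion from duplicate wells. Results are the mean of two independent experiments.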

The next assay relates to DU-145. The assay can be described thus: Cytotoxicity against human DU145 cells after 96 hrs by trypan blue exclusion assay. It counts as functional, cell-based. As to conditions: for pIC50: DU-145, 96 h. In short, it runs like this:
as §1

On to `COC(=O)C(Nc1cc(NS(=O)(=O)/C=C/c2c(OC)cc(OC)cc2OC)ccc1OC)c1ccc(Br)cc1` (stereo not drawn), for which, in the assay on K562, the Activity result is “Dose-dependent effect” and the pIC50 was 6.00. Further, in the assay with DU-145, the Activity entry was “Dose-dependent effect” and the pIC50 was 5.12.
Turning to `COc1ccc(NS(=O)(=O)/C=C/c2c(OC)cc(O)cc2OC)cc1`, in the assay on K562, the Activity entry is “Dose-dependent effect” and the pIC50 was 5.00. Moreover, in the assay on DU-145, the Activity result is “Dose-dependent effect” and the pIC50 is 5.00.
Take `O=S(=O)(/C=C/c1c(F)c(F)c(F)c(F)c1F)Nc1c(F)c(F)c(F)c(F)c1F`: in the assay with K562, the Activity entry is “Dose-dependent effect” and the pIC50 was 4.46. Also, in the assay on DU-145, the Activity entry is “Dose-dependent effect” and the pIC50 was 4.46.
On to `O=S(=O)(/C=C/c1ccc(Br)cc1)Nc1ccc(F)cc1`, for which the Activity result in the assay with K562 and in the assay with DU-145 was “Dose-dependent effect” throughout. Moreover, the pIC50 with K562 and in the assay with DU-145 was 5.00 throughout.
Turning to `COc1ccc(NS(=O)(=O)/C=C/c2c(F)c(F)c(F)c(F)c2F)cc1[N+](=O)[O-]`, in the assay on K562, the Activity entry was “Dose-dependent effect” and the pIC50 is 4.00. Further, in the assay on DU-145, the Activity entry was “Dose-dependent effect” and the pIC50 was 4.00.
In the case of `COc1cc(OC)c(/C=C/S(=O)(=O)Nc2cc(N)c(OC)c(N)c2)c(OC)c1`, in the assay with K562, the Activity result was “Dose-dependent effect” and the pIC50 was 5.12. In addition, in the assay on DU-145, the Activity entry was “Dose-dependent effect” and the pIC50 was 5.60.
As for `COC(=O)C(Nc1cc(NS(=O)(=O)/C=C/c2c(OC)cc(OC)cc2OC)ccc1OC)c1ccc(Cl)cc1` (stereo not drawn), in the assay with K562, the Activity result is “Dose-dependent effect” and the pIC50 was 5.60. Also, in the assay on DU-145, the Activity entry was “Dose-dependent effect” and the pIC50 is 5.30.
For the compound `COc1ccc(NS(=O)(=O)/C=C/c2c(OC)cccc2OC)cc1`, in the assay with K562, the Activity entry was “Dose-dependent effect” and the pIC50 was 5.30. In the assay on DU-145, the Activity result is “Dose-dependent effect” and the pIC50 is 6.43.
As to `COc1ccc(NS(=O)(=O)/C=C/c2c(F)c(F)c(F)c(F)c2F)cc1`, in the assay on K562, the Activity entry was “Dose-dependent effect” and the pIC50 was 5.30. Besides, in the assay on DU-145, the Activity entry was “Dose-dependent effect” and the pIC50 was 5.00.
For the compound `COc1cc(OC)c(/C=C/S(=O)(=O)Nc2ccc(F)c(N)c2)c(OC)c1`, the Activity result in the assay with K562 and with DU-145 was “Dose-dependent effect” throughout. Besides, the pIC50 in the assay with K562 is 5.30; in the assay on DU-145, 5.00.
`COc1cc(OC)c(/C=C/S(=O)(=O)Nc2ccc(F)c([N+](=O)[O-])c2)c(OC)c1`: in the assay with K562, the Activity entry was “Dose-dependent effect” and the pIC50 is 4.12. For the same compound, in the assay with DU-145, the Activity result is “Dose-dependent effect” and the pIC50 is 4.00.
As to `COc1ccc(/C=C/S(=O)(=O)Nc2c(F)c(F)c(F)c(F)c2F)cc1[N+](=O)[O-]`, the Activity entry with K562 and in the assay on DU-145 was “Dose-dependent effect” throughout. In addition, the values for the pIC50 in the assay on K562 and in the assay on DU-145 were 4.12 and 4.00, respectively.
As to `COC(=O)C(Nc1cc(NS(=O)(=O)/C=C/c2c(OC)cc(OC)cc2OC)ccc1OC)c1ccccc1` (stereo not drawn), the Activity result with K562 and with DU-145 was “Dose-dependent effect” in each case. The pIC50 with K562 and with DU-145 was 5.60 throughout.
In the case of `COc1cc(OC)c(/C=C/S(=O)(=O)Nc2cc([N+](=O)[O-])c(OC)c([N+](=O)[O-])c2)c(OC)c1`, in the assay on K562, the Activity result is “Dose-dependent effect” and the pIC50 is 5.00. In the assay on DU-145, the Activity result was “Dose-dependent effect” and the pIC50 was 5.00.
For the compound `COc1ccc(NS(=O)(=O)/C=C/c2c(F)c(F)c(F)c(F)c2F)cc1N`, in the assay on K562, the Activity entry was “Dose-dependent effect” and the pIC50 is 4.12. In addition, in the assay on DU-145, the Activity entry is “Dose-dependent effect” and the pIC50 was 4.12.
Turning to `O=S(=O)(/C=C/c1ccccc1)Nc1ccccc1`, in the assay with K562, the Activity entry was “Dose-dependent effect” and the pIC50 is 5.00. Besides, in the assay with DU-145, the Activity result is “Dose-dependent effect” and the pIC50 is 5.00.
`COc1ccc(NS(=O)(=O)/C=C/c2ccc(OC)cc2OC)cc1`: in the assay on K562, the Activity result was “Dose-dependent effect” and the pIC50 was 4.82. Besides, in the assay on DU-145, the Activity entry is “Dose-dependent effect” and the pIC50 was 4.82.
On to `COc1ccc(NS(=O)(=O)/C=C/c2c(OC)cc(OCCCC(=O)O)cc2OC)cc1O`, for which, in the assay with K562, the Activity entry is “Dose-dependent effect” and the pIC50 is 5.00. Also, in the assay on DU-145, the Activity result was “Dose-dependent effect” and the pIC50 is 5.00.
With `COc1ccc(/C=C/S(=O)(=O)Nc2c(F)c(F)c(F)c(F)c2F)cc1N`, the Activity entry in the assay on K562 and with DU-145 was “Dose-dependent effect” throughout. Moreover, the pIC50 with K562 and with DU-145 was 4.46 throughout.
On to `COc1ccc(NS(=O)(=O)/C=C/c2cc(OC)c(OC)c(OC)c2)cc1[N+](=O)[O-]`, for which, in the assay on K562, the Activity entry is “Dose-dependent effect” and the pIC50 was 4.12. In the assay on DU-145, the Activity result was “Dose-dependent effect” and the pIC50 was 4.12.
On to `COc1ccc(NS(=O)(=O)/C=C/c2cc(OC)c(OC)c(OC)c2)cc1`, for which, in the assay on K562, the Activity entry was “Dose-dependent effect” and the pIC50 is 4.46. In the assay on DU-145, the Activity entry was “Dose-dependent effect” and the pIC50 was 4.46.
As for `COC(=O)C(C)(C)Nc1cc(NS(=O)(=O)/C=C/c2c(OC)cc(OC)cc2OC)ccc1OC`, in the assay with K562, the Activity entry was “Dose-dependent effect” and the pIC50 was 6.52. In the assay with DU-145, the Activity result was “Dose-dependent effect” and the pIC50 is 6.70.
For `COC(=O)C(Nc1cc(NS(=O)(=O)/C=C/c2c(OC)cc(OC)cc2OC)ccc1OC)c1ccc(F)cc1` (stereo not drawn), the Activity result in the assay on K562 and in the assay with DU-145 was “Dose-dependent effect” each time. Moreover, the pIC50 with K562 and in the assay with DU-145 was 5.60 each time.
In the case of `COC(=O)CNc1cc(NS(=O)(=O)/C=C/c2c(OC)cc(OC)cc2OC)ccc1OC`, in the assay on K562, the Activity entry is “Dose-dependent effect” and the pIC50 is 6.46. Besides, in the assay on DU-145, the Activity entry was “Dose-dependent effect” and the pIC50 is 6.46.
`COc1cc(OC)c(/C=C/S(=O)(=O)Nc2ccc(OC)c([N+](=O)[O-])c2)c(OC)c1`: in the assay with K562, the Activity entry was “Dose-dependent effect” and the pIC50 was 6.00. For the same compound, in the assay on DU-145, the Activity result was “Dose-dependent effect” and the negative-log IC50 (pIC50) is 5.60.
Consider `COc1cc(OC)c(/C=C/S(=O)(=O)Nc2ccc(OC)c(OP(=O)(O)O)c2)c(OC)c1`, for which, in the assay on K562, the Activity entry is “Dose-dependent effect” and the pIC50 was 8.12. Also, in the assay on DU-145, the Activity entry was “Dose-dependent effect” and the pIC50 was 7.40.
For `COc1ccc(NS(=O)(=O)/C=C/c2c(OC)cc(OCCCC(=O)O)cc2OC)cc1N`, the Activity entry in the assay with K562 and in the assay on DU-145 was “Dose-dependent effect” throughout. Besides, the pIC50 in the assay with K562 and with DU-145 was 5.00 throughout.
Consider `O=S(=O)(/C=C/c1ccccc1)Nc1ccc(Cl)cc1`, for which, in the assay with K562, the Activity entry is “Dose-dependent effect” and the pIC50 was 4.70. Also, in the assay on DU-145, the Activity entry is “Dose-dependent effect” and the pIC50 was 4.70.
In the case of `COc1ccc(NS(=O)(=O)/C=C/c2cc(OC)c(OC)c(OC)c2)cc1N`, the Activity result in the assay with K562 and in the assay with DU-145 was “Dose-dependent effect” each time. Moreover, the results for the pIC50 in the assay on K562 and in the assay on DU-145 were 4.82 and 4.46, respectively.
On to `COc1cc(OC)c(/C=C/S(=O)(=O)Nc2ccc(OC)c(F)c2)c(OC)c1`, for which, in the assay on K562, the Activity result was “Dose-dependent effect” and the negative logarithm of the IC50 (pIC50) is 7.12. In the assay on DU-145, the Activity entry was “Dose-dependent effect” and the pIC50 was 6.70.
As for `COC(=O)C(C)Nc1cc(NS(=O)(=O)/C=C/c2c(OC)cc(OC)cc2OC)ccc1OC` (stereo not drawn), in the assay with K562, the Activity entry is “Dose-dependent effect” and the pIC50 is 6.52. For the same compound, in the assay on DU-145, the Activity result was “Dose-dependent effect” and the pIC50 is 7.00.
As to `COc1ccc(/C=C/S(=O)(=O)Nc2ccc(OC)cc2)cc1`, in the assay with K562, the Activity entry is “Dose-dependent effect” and the pIC50 was 5.30. In addition, in the assay with DU-145, the Activity entry is “Dose-dependent effect” and the pIC50 is 5.30.
On to `COc1ccc(NS(=O)(=O)/C=C/c2ccccc2OC)cc1`, for which, in the assay with K562, the Activity entry is “Dose-dependent effect” and the pIC50 was 5.30. Besides, in the assay on DU-145, the Activity entry is “Dose-dependent effect” and the pIC50 is 5.30.
Take `COc1ccc(/C=C/S(=O)(=O)Nc2ccc(OC)c(F)c2)cc1`: in the assay with K562, the Activity result was “Dose-dependent effect” and the pIC50 was 6.00. Besides, in the assay with DU-145, the Activity entry was “Dose-dependent effect” and the negative logarithm of the IC50 (pIC50) is 5.30.
Consider `COc1ccc(NS(=O)(=O)/C=C/c2c(F)cc(F)cc2F)cc1`, for which, in the assay with K562, the Activity entry was “Dose-dependent effect” and the pIC50 was 4.82. In the assay on DU-145, the Activity entry was “Dose-dependent effect” and the pIC50 was 4.12.
`COc1ccc(NS(=O)(=O)/C=C/c2c(OC)cc(OCCCC(=O)O)cc2OC)cc1[N+](=O)[O-]`: in the assay with K562, the Activity entry was “Dose-dependent effect” and the pIC50 is 4.00. In the assay on DU-145, the Activity result is “Dose-dependent effect” and the pIC50 is 4.00.
`COc1ccc(/C=C/S(=O)(=O)Nc2c(OC)cc(OC)cc2OC)cc1`: the Activity entry in the assay with K562 and in the assay on DU-145 was “Dose-dependent effect” each time. Also, the pIC50 was 5.60 in the assay with K562 and 5.12 with DU-145.

The record behind these values is ChEMBL document CHEMBL2396655, “Design, synthesis, and biological evaluation of (E)-N-aryl-2-arylethenesulfonamide analogues as potent and orally bioavailable microtubule-targeted anticancer agents” (J Med Chem, 2013).
